Series [1] is described as follows: Drug level in human liver S9 fraction assessed as compound formation treated with 50 uM amiodarone for 60 mins by UPLC-Q/TOF mass spectrometry in presence of NADPH. The series is classed as ADME, subcellular. The note with it: s9, 1 h. The method, boiled down: (§1)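 Pooled human liver S9 at 2.0 mg/ml protein in 100 mM potassium phosphate pH 7.4, 37°C. Amiodarone 50 μM (DMSO 0.1% final). 3 min preincubation, then started with 2.0 mM NADPH. Quenched at 60 min with equal volume of ice-cold acetonitrile. Controls lacked NADPH or substrate. Duplicates. Read-out by UPLC-Q/TOF MS and UPLC-UV.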

The nature of series [2]: Drug level in arrhythmia patient bile treated with amiodarone at 200 mg/day, po for 7 days by UPLC-Q/TOF mass spectrometry. The series is classed as ADME, organism-based. To be noted: human, in vivo, 168 h. The method, boiled down:
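Three arrhythmia patients (66-89 y, 1 male, 2 female) with T-tube drainage after hepatobiliary surgery. Bile collected from T-tube at 1-h intervals (about 10 ml) over 24 h, stored at -20°C. Glucuronides hydrolysed with β-glucuronidase in 1 M citrate pH 5.0, 37°C, 16 h. Profiled by UPLC-Q/TOF on HSS T3 column, formic acid/acetonitrile gradient, ES+, m/z 80–1000.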

Series [3] is described as follows: Retention time of the compound by UPLC-Q/TOF mass spectrometry. The series is classed as physicochemical. The method, boiled down: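 UPLC on HSS T3 column (1.8 μm, 2.1 × 100 mm). Mobile phase 0.05% formic acid in water and in acetonitrile. Q/TOF detection in ES+ with leucine enkephalin lock mass.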
In series [4] the test system is Liver microsome. The experiment in a line: Drug level in human liver microsomes assessed as compound formation treated with 50 uM amiodarone for 60 mins by UPLC-Q/TOF mass spectrometry in presence of NADPH. Type of series: ADME. To be noted: 1 h. The method, boiled down: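 Pooled human liver microsomes at 1.0 mg/ml protein in 100 mM potassium phosphate pH 7.4, 37°C. Amiodarone 50 μM (DMSO 0.1% final). 3 min preincubation, then started with 2.0 mM NADPH. Stopped at 60 min with equal volume of ice-cold acetonitrile. Controls lacked NADPH or substrate. Duplicates. Analysed by UPLC-Q/TOF MS.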
(Microsomes from liver hold many membrane-bound enzymes, among them those of drug oxidation.)

The nature of series [5]: Drug level in human liver S9 fraction assessed as alcohol dehydrogenase-mediated compound formation treated with 50 uM amiodarone for 60 mins by UPLC-Q/TOF mass spectrometry in presence of NADPH. The series is classed as ADME, subcellular. To be noted: s9, 1 h. In a few lines:
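Human liver S9 (2.0 mg/ml) in 100 mM potassium phosphate pH 7.4 at 37°C. Preincubated 10 min with or without 5 μM 4-methylpyrazole (final), then 50 μM amiodarone added. Incubated 60 min with 2.0 mM NADPH. Carboxylic acid metabolite compared by LC/MS between incubations with and without 4-MP. Duplicates.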

A short description of series [6]: Drug level in human liver S9 fraction assessed as compound formation treated with 50 uM amiodarone for 60 mins by LC-UV analysis in presence of NADPH. Type of series: ADME, subcellular. The note with it: s9, 1 h. In a few lines:
as §1

For the molecule `CCN(CC)CCOc1c(I)cc(C(=O)c2c(CCCCO)oc3ccccc23)cc1I`, the Drug metabolism result in series [1], in series [2] and in series [4] was “metabolite_detected” each time. In addition, the Retention_time in series [3] is given as 14.3 min.

On to `CCN(CC)CCOc1c(I)cc(C(=O)c2c(CCC(C)O)oc3ccccc23)cc1I` (stereo not drawn), for which the Drug metabolism result in series [1], in series [2] and in series [4] was “metabolite_detected” in each case. Besides, the Retention_time in series [3] turned out to be 14.5 min.

As for `CCCCc1oc2ccccc2c1C(=O)c1cc(I)c(O)c(I)c1`, the Drug metabolism result in series [1], in series [2] and in series [4] was “metabolite_detected” in each case. Further, the Retention_time in series [3] was determined as 16.3 min.

Take `CCNCCOc1c(I)cc(C(=O)c2c(CCCC(=O)O)oc3ccccc23)cc1I`: the Drug metabolism entry in series [1] and in series [2] was “metabolite_detected” throughout. For the same molecule, in series [3], the Retention_time was determined as 13.4 min.

For `CCCCc1oc2cc(O)ccc2c1C(=O)c1cc(I)c(OCCN(CC)CC)c(I)c1`, the Drug metabolism entry in series [1], in series [2] and in series [4] was “metabolite_detected” throughout. The same molecule registered a Retention_time in series [3] of 15.5 min.

Take `CCN(CC)CCOc1c(I)cc(C(=O)c2c(CCCC(=O)O)oc3ccccc23)cc1I`: the Drug metabolism entry in series [5] and in series [2] was “metabolite_detected” in each case. The same molecule showed a Retention_time in series [3] of 14.2 min.

Take `CCN(CC)CCOc1ccc(C(=O)c2c(CCCC(=O)O)oc3ccccc23)cc1I`: the Drug metabolism result in series [1] and in series [2] was “metabolite_detected” in each case. In series [3], this molecule came in with a Retention_time of 13.3 min.

For the molecule `CCCCc1oc2ccccc2c1C(=O)c1cc(I)c(OCCO)c(I)c1`, the Drug metabolism entry in series [1], in series [2] and in series [4] was “metabolite_detected” in each case. In addition, the Retention_time in series [3] was 21.5 min.

Consider `CCCCc1oc2ccccc2c1C(=O)c1ccc(OCCNCC)c(I)c1`, for which the Drug metabolism entry in series [1], in series [2] and in series [4] was “metabolite_detected” in each case. Moreover, the Retention_time in series [3] is reported as 16.2 min.

With `CCCCc1oc2ccccc2c1C(=O)c1cc(I)c(OCCNCC)c(I)c1` [DESETHYLAMIODARONE], the Drug metabolism result in series [1], in series [6], in series [2] and in series [4] was “metabolite_detected” each time. This molecule also showed a Retention_time in series [3] of 17 min.
